RGS4 block: human RGS4 inhibition; P49798; HEK293 M3R/RGS4 inducible, Fluo-4 calcium flux; hits give high values; triggered by carbachol at its EC20; B-score at 10 µM; 310,000 tested, 0.45% active;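 active means B-score, a plate-corrected calcium signal, over three deviations above library mean, with baseline fluorescence within five deviations of library mean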;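 further: RGS4 expression induced by doxycycline in cells with stable M3 receptor; B-score is computed from the integrated fluorescence ratio over baseline after carbachol; higher B-score means a larger calcium signal and so more RGS4 inhibition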
Target sequence (P49798 whole entry, looked up): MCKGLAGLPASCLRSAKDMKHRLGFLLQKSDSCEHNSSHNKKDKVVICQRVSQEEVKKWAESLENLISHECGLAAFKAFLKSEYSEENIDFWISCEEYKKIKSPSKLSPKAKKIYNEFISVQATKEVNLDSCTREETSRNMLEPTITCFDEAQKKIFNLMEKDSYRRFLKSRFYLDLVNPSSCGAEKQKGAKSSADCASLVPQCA
MrgX1 allo act: human MrgX1 positive allosteric modulation, primary screen. MrgX1-HEK293, Fluo-4 calcium flux, FDSS; hits give high values. 310,000 tested, 0.63% active. Q96LB2. B-score at 10 µM. AID 588675;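 active means plate-corrected calcium response at least 3 library SD above typical, normal starting fluorescence, not activating the receptor alone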;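 further: compound read alongside a low EC10 to EC30 dose of BAM8-22 agonist; peak minus trough fluorescence over baseline measured at the second addition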
Target sequence (Q96LB2 whole entry, looked up): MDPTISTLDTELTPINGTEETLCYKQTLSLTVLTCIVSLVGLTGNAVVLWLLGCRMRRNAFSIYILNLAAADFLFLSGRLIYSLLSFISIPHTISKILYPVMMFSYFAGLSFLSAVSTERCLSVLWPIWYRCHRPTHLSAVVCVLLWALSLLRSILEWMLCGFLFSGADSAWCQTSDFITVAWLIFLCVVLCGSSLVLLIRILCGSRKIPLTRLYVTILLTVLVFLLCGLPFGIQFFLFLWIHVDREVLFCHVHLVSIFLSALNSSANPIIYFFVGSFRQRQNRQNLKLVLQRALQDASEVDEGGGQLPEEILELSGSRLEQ
MrgX1 ag: activates human MrgX1 receptor signaling; B-score at 10 µM; Q96LB2; MrgX1-HEK293 cells, Fluo-4 calcium fluorescence, agonist mode; hits give high values; 310,000 tested, 0.44% active; AID 588627;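 active means calcium response B-score plate-corrected fluorescence ratio at least 3 library SD, with starting fluorescence B-score inside 5 SD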
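Test system: HEK293 cells stably expressing human MrgX1 receptor; amount: 15,000 cells per well; doses: compound delivered in addition one of three; times: overnight plating before 1 h dye loading; detection: Fluo-4 NW calcium-flux fluorescence, kinetic read; read-out basis: B-scored fluorescence response ratio; controls: positive and negative controls per plate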
Kir21 block: blocks the mouse Kir2.1 inward-rectifier potassium channel; P35561; HEK293-Kir2.1, FluxOR thallium flux fluorescence; hits give low values; B-score at 10 µM; 310,000 tested, 0.85% active; AID 1672;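 active means fluorescence ratio B-score at or below minus 3 SD of library scores, with starting-brightness B-score within 2 SD, cut at about -4.2 in these data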;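 further: channel flux triggered by added potassium and thallium sulfate stimulus; B-score of peak minus minimum fluorescence over baseline after thallium stimulus; more negative B-score means stronger Kir2.1 block with less thallium influx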
RGS4 pot: RGS4 potentiation or activation | B-score at 10 µM | AID 463111 | HEK293 M3R/inducible RGS4, carbachol calcium flux Fluo4; hits give low values | 310,000 tested, 0.92% active;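 active means B-score of the integrated calcium signal more than 4 SD below the library mean, with starting fluorescence not abnormally high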;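 further: negative B-score means reduced calcium response which marks RGS4 activation or potentiation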
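Assay system: Inducible-RGS4 HEK293 cells carrying M3 receptor | Schedule: Compound preincubation 20 min at room temperature before agonist | Signal: Kinetic calcium fluorescence imaging with Fluo4-AM dye, 2 µM | Read-out basis: B score from integrated fluorescence ratio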
MrgX1 antag: antagonists of human MrgX1 receptor; Q96LB2; MRGX1-HEK293 calcium flux, Fluo-4, BAM8-22 antagonism; hits give low values; B-score at 10 µM; 310,000 tested, 1.3% active; AID 588676;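 active means calcium-response B-score plate-corrected more than 3 library SD below zero, starting fluorescence within 5 deviations, no agonist response on first addition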;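 further: peak minus trough fluorescence over baseline after final BAM8-22 challenge near maximal dose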
* hit, by the source's call; i = inactive; . = no result given. Sampled rows, rich in hits. Any-hit rate of the full collection: about 4.1%.

SMILES | RGS4 block | MrgX1 allo act | MrgX1 ag | Kir21 block | RGS4 pot | MrgX1 antag
Fc1cccc(Cl)c1CNCc1cccnc1 | i | i | i | -0.46 | i | i
COCC(C)NC(=O)c1cc(-c2cccc(OC)c2)on1 (stereo unspecified) | i | i | i | -1.2 | i | i
Nc1ccc(N2C(=O)c3ccccc3C2=O)c(Cl)c1 | . | i | i | . | . | i
CCc1nnc(NC(=O)c2cc([N+](=O)[O-])ccc2N2CCOCC2)s1 | i | i | i | 1.4 | i | -6.3*
Brc1ccc(-c2csc(Nc3nc(-c4ccc(Br)cc4)cs3)n2)cc1 | i | i | i | 1.7 | i | -4.5*
CN(C)c1nccc(N(Cc2ccccc2)Cc2ccccc2)c1C#N | i | i | i | 0.09 | -7* | i
S=C(NCc1ccncc1)Nc1cc(Cl)cc(Cl)c1 | i | i | i | 0.24 | i | i
COCCN(CC(=O)NC1CCCCC1)C(=O)CSc1nc2ccccc2o1 | i | i | i | -0.17 | i | i
CCOC(=O)CSc1nc(N)c(C#N)c(-c2ccc(OC)cc2)c1C#N | i | i | i | -1.1 | i | -5.8*
Cc1ccc(-n2nc3c(=O)n(CCCC(=O)NCc4ccccc4Cl)nc(C)c3c2C)cc1 | i | i | i | 1.2 | i | -6.5*
CN(C)CCCNC(=S)NCC(c1ccc(Cl)cc1Cl)c1c[nH]c2ccccc12 (stereo unspecified) | i | i | i | -6.5* | i | i
O=C(NN=c1c(=O)c2ccccc2c1=O)c1ccccc1 | i | i | i | -0.22 | i | i
Cc1ccc(-c2nnn(CC(=O)N3CCN(c4ccccc4)CC3)n2)o1 | i | i | i | -1.2 | -7.6* | i
CN1C(=O)CC(c2ccccc2)CC1=O | i | i | i | -1.4 | i | i
CCOc1ccc2ccccc2c1/C=N/NC(=O)c1ccc(C)nc1 | i | i | i | 0.76 | i | i
COC(=O)c1c(C(=O)OC)c(-c2cccc(C)c2)n2c1CS(=O)(=O)C2 | i | i | i | -1.4 | i | i
CCOC(=O)C1CCCN(C2=NC(=O)/C(=C/c3ccc(O)c(OCC)c3)S2)C1 (stereo unspecified) | i | i | i | -1.5 | i | -4.5*
COc1ccc(/C=C2\SC(N3CCc4ccccc4C3)=NC2=O)cc1 | i | i | i | 0.33 | i | -4.7*
Cc1cc(/C=C\c2ccc3cc(N(C)C)ccc3[n+]2C)c(C)n1-c1ccccc1 | . | i | i | . | . | -9.7*
CCOC(=O)c1cc2c(=O)n3ccccc3nc2n(Cc2ccco2)c1=NC(=O)c1cccc(OC)c1 | i | i | i | -0.78 | -7.4* | -5.8*
N#C/C(=C\c1ccc(Sc2ccccc2)o1)c1nc2ccccc2[nH]1 | i | 7.6* | i | -0.31 | i | i
CC(=O)c1cccc(NC(=S)NCc2ccco2)c1 | i | i | i | 0.09 | i | i
Cc1ccc(NC(=O)c2ccc(Cl)c(N3C(=O)CCC3=O)c2)cc1 | i | i | i | 0.16 | i | i
C/C(=N\NC(=O)c1c[nH]c2ccccc12)c1ccccn1 | i | i | i | -1.2 | i | i
C=CCn1c(SCC(=O)c2ccc(Cl)cc2)nnc1-c1ccc2c(c1)OCO2 | i | i | i | -5.4* | i | i
SMILES | RGS4 block | MrgX1 allo act | MrgX1 ag | Kir21 block | RGS4 pot | MrgX1 antag
CCN(CC)C(CNC(=O)c1cc(=O)[nH]c2ccccc12)c1ccccc1Cl (stereo unspecified) | i | i | i | -0.25 | -7.5* | i
O=c1cc(NCc2ccccc2)[nH]c(=O)[nH]1 | i | i | i | 0.75 | i | i
CCCc1nc(SCC(=O)Nc2nnc(SCC)s2)c2c(=O)n(C)c(=O)n(C)c2n1 | i | i | i | -2.2 | i | i
CC1(C)CC(=O)C2=C(C1)OC(N)=C(C#N)C21C(=O)N(Cc2ccccc2Cl)c2ccccc21 (stereo unspecified) | i | 8.7* | i | -1.4 | i | i
CCOC(=O)c1c(CN(CC)CC)oc2cc(Br)c(O)cc12 | i | i | i | -0.13 | i | i
O=C(CCc1ccccc1)NNC(=S)NC(=O)c1ccccc1 | i | i | i | -0.61 | i | i
CSc1nnc(NC(=O)c2cc(=O)c3cc(C)cc(C)c3o2)s1 | i | 10* | i | 0.75 | i | i
O=c1c2cccnc2[nH]c(=S)n1CCCN1CCN(c2ccc(F)cc2)CC1 | i | i | i | 0.43 | i | i
CCOC(=O)Cc1csc(NC(=O)c2cccc(Cl)c2)n1 | i | i | i | -0.33 | i | i
Cc1cc(C)cc(C(=O)Nc2ccc(N3CCCC3)cc2)c1 | i | i | i | -1.6 | i | i
Cn1c(NNC(=O)c2c(F)cccc2F)cc(=O)n(C)c1=O | i | i | i | -0.04 | i | i
COc1cccc(/C=C/C(=O)c2ccc(NC3=NCCCS3)cc2)c1 | i | i | 45* | -1.6 | i | i
CCCc1cc(O)c2c(C)cc(=O)oc2c1 | i | i | 31* | -0.92 | i | i
O=C(CN1C(=O)S/C(=C\C=C\c2ccccc2)C1=O)Nc1ccccc1C(=O)O | i | i | i | 0.3 | i | i
CCOc1cc(C(=O)NCc2ccccc2)ccc1OCC(=O)N1CCOCC1 | i | i | i | -0.18 | i | i
Cc1ccc(Sc2nnc(-c3ccccc3)cc2C#N)cc1 | i | i | i | 1.4 | i | i
COC(=O)c1cc2occc2n1Cc1nc(-c2ccccc2Cl)oc1C | i | i | i | 0.26 | -7.5* | i
COC(=O)C1=CN(Cc2ccc(F)cc2)C=C(C(=O)OC)C1c1cc(OC)c(OC)c(OC)c1 | i | i | i | -0.04 | i | i
O=C(O)c1cc2nc(-c3ccccc3)cc(-c3ccccc3)n2n1 | i | i | i | 0.39 | i | i

High-throughput results as filed in PubChem BioAssay.
